According to ChEMBL document CHEMBL4007439, “Design, Synthesis, and Evaluation of a Novel Series of Oxadiazine Gamma Secretase Modulators for Familial Alzheimer's Disease” (J Med Chem, 2017):
In brackets after ≈: the same amount, converted by molar mass.

Assays:
Mus musculus [1] = assay: Increase in amyloid beta 37 levels in mouse brain at 30 mg/kg, po measured at 6 hrs post dose by ELISA relative to control; type: functional
Summary of the method: (§1)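 Single oral dose of 30 mg/kg; brain (mouse, rat) and rat CSF Aβ42 and Aβ37 measured 6 h post-dose, expressed relative to vehicle; total and free brain drug levels and brain:plasma ratio taken at the same time.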

Cytochrome P450 2C9 = Cytochrome P450 2C9 (Homo sapiens, UniProt P11712); assay: Inhibition of CYP2C9 (unknown origin); type: ADME
Chain of Cytochrome P450 2C9 (P11712 whole entry): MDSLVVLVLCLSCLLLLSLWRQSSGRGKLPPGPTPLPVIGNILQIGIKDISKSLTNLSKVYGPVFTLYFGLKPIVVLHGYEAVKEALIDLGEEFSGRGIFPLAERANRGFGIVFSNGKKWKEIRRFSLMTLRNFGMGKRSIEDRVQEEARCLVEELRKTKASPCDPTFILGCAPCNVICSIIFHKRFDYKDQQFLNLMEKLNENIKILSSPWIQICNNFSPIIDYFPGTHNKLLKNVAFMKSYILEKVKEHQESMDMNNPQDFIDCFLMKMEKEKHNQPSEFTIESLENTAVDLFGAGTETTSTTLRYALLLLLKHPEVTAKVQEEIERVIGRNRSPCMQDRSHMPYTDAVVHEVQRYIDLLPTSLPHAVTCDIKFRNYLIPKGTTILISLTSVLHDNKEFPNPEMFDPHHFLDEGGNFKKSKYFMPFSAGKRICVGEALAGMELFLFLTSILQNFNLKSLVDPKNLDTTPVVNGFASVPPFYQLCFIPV

[2] = Total drug level in mouse brain at 30 mg/kg, po measured at 6 hrs post dose; type: ADME, organism-based; settings: read-out: Drug uptake; summary of the method: as §1
[3] = Unbound intrinsic clearance in rat hepatocytes; type: ADME, cell-based, Hepatocyte
Brain [4] = assay: Unbound drug level in mouse brain at 30 mg/kg, po measured at 6 hrs post dose; type: ADME, organism-based; settings: in vivo; summary of the method: as §1
[5] = target: Voltage-gated inwardly rectifying potassium channel KCNH2 (Homo sapiens, UniProt Q12809); assay: Inhibition of human ERG by patch clamp assay
Chain of Voltage-gated inwardly rectifying potassium channel KCNH2 (Q12809 whole entry): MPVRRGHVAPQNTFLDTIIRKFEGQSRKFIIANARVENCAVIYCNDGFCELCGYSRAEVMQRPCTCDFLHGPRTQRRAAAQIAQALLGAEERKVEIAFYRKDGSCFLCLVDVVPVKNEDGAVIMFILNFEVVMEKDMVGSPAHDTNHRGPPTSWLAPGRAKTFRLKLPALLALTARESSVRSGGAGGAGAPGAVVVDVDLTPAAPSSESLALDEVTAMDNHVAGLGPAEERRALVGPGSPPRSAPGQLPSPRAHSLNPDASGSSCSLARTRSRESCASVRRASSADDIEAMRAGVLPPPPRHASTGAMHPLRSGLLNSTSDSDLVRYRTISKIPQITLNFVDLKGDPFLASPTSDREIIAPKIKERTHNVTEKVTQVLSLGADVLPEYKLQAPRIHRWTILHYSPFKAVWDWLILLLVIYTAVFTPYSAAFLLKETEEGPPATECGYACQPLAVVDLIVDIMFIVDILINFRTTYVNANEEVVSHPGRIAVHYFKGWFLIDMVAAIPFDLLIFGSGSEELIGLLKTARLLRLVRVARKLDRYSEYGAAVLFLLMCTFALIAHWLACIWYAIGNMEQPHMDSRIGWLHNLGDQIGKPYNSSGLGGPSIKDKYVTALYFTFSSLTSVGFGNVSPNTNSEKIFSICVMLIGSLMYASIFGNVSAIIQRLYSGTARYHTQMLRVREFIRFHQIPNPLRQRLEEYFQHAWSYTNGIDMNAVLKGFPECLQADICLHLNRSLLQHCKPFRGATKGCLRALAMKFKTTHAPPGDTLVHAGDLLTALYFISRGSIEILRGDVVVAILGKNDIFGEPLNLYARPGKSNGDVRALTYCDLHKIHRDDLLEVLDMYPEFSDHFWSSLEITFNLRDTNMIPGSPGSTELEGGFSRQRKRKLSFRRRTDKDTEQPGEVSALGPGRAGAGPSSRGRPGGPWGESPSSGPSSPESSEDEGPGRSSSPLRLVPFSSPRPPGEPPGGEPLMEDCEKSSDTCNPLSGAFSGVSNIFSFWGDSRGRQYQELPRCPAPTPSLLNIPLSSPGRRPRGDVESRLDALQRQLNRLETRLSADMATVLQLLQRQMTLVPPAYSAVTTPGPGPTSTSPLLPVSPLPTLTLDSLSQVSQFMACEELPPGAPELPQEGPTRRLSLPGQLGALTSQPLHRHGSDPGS
Summary of the method: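 Functional patch clamp assay of hERG current; IC50 derived.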

Cytochrome P450 3A4 [6] = target: T1, Cytochrome P450 3A4 (Homo sapiens, UniProt P08684); assay: Time dependent inhibition of CYP3A4 (unknown origin) at 5 to 25 uM; type: ADME
T1 sequence (P08684 whole entry): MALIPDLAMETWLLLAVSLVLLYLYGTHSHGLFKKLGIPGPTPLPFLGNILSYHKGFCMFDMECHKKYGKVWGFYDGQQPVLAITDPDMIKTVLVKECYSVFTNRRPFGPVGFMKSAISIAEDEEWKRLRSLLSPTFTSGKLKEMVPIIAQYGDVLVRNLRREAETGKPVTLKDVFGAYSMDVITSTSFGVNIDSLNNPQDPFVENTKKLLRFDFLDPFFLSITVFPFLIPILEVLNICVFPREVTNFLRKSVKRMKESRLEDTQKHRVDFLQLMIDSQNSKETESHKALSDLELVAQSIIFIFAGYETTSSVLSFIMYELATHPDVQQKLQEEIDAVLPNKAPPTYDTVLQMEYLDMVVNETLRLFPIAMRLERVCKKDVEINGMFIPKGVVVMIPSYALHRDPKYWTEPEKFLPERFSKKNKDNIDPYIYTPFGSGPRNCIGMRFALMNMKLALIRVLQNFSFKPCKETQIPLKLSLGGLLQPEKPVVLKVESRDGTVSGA

TK6 [7] = assay: Genotoxicity in p53-competent human TK6 cells in absence of S9 fraction by GADD45alpha GFP reporter assay; type: toxicity, cell-based
Summary of the method: (§2)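 GreenScreen GADD45alpha-GFP reporter assay in human cells, run externally.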

[8] = Ratio of drug level in brain to plasma in mouse at 30 mg/kg, po measured at 6 hrs post dose; type: ADME, organism-based; settings: read-out: BPR; summary of the method: as §1
[9] = Cmax in Wistar rat at 10 mg/kg, po; type: ADME, organism-based; set-up: dose 10 mg/kg, route oral; settings: in vivo
Summary of the method: (§3)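 Oral dosing; AUC and Cmax taken from the p.o. administration; bioavailability (%F) calculated from p.o. and i.v. data.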

Cytochrome P450 3A4 [10] = target: T1, Cytochrome P450 3A4; assay: Inhibition of CYP3A4 (unknown origin); type: ADME
Rattus norvegicus [11] = assay: Reduction in amyloid beta 42 levels in rat CSF at 30 mg/kg, po measured at 6 hrs post dose by ELISA; type: functional; summary of the method: as §1
[12] = Cmax in Cynomolgus monkey at 10 mg/kg, po; type: ADME, organism-based, Macaca fascicularis; set-up: dose 10 mg/kg, route oral; settings: in vivo; summary of the method: as §3
TK6 [13] = assay: Genotoxicity in p53-competent human TK6 cells in presence of S9 fraction by GADD45alpha GFP reporter assay; type: toxicity, cell-based; summary of the method: as §2
[14] = Clearance in Wistar rat at 1 mg/kg, iv; type: ADME, organism-based; settings: in vivo
Summary of the method: (§4)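 Intravenous dosing at 1 mg/kg; half-life, steady-state volume of distribution and clearance derived from the i.v. administration.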

[15] = Total drug level in rat brain at 30 mg/kg, po measured at 6 hrs post dose; type: ADME, organism-based; settings: read-out: Drug uptake; summary of the method: as §1
Cynomolgus monkey [16] = assay: Oral bioavailability in Cynomolgus monkey at 10 mg/kg; type: ADME, organism-based, Macaca fascicularis; settings: in vivo; summary of the method: as §3
Rattus norvegicus [17] = assay: Reduction in amyloid beta 42 levels in rat brain at 30 mg/kg, po measured at 6 hrs post dose by ELISA; type: functional; summary of the method: as §1
Mus musculus [18] = assay: Reduction in amyloid beta 42 levels in mouse brain at 30 mg/kg, po measured at 6 hrs post dose by ELISA; type: functional; summary of the method: as §1
Brain [19] = assay: Unbound drug level in rat brain at 30 mg/kg, po measured at 6 hrs post dose; type: ADME, organism-based; settings: in vivo; summary of the method: as §1
[20] = Half life in Wistar rat at 1 mg/kg, iv; type: ADME, organism-based; settings: in vivo; summary of the method: as §4
[21] = Volume of distribution at steady state in Wistar rat at 1 mg/kg, iv; type: ADME, organism-based; settings: in vivo, read-out: Vdss; summary of the method: as §4
[22] = Volume of distribution at steady state in Cynomolgus monkey at 1 mg/kg, iv; type: ADME, organism-based, Macaca fascicularis; settings: in vivo, read-out: Vdss; summary of the method: as §4
Rattus norvegicus [23] = assay: Increase in amyloid beta 37 levels in rat CSF at 30 mg/kg, po measured at 6 hrs post dose by ELISA relative to control; type: functional; summary of the method: as §1
[24] = Aqueous solubility of compound in phosphate buffer at pH 7.4 after 90 mins; type: physicochemical
Summary of the method: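 Kinetic solubility method in pH 7.4 phosphate buffer, incubated 90 min at room temperature.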

[25] = AUClast in Wistar rat at 10 mg/kg, po; type: ADME, organism-based; set-up: dose 10 mg/kg, route oral, time 0 - last; settings: in vivo; summary of the method: as §3
Mus musculus [26] = assay: Decrease in amyloid beta 42 in mouse brain at 30 mg/kg, po administered as single dose after 0.5 to 24 hrs; type: functional
Mus musculus [27] = assay: Decrease in amyloid beta 42 AUC(1 to 24 hrs) in mouse brain at 30 mg/kg, po administered as single dose after 0.5 to 24 hrs; type: functional
[28] = Half life in Cynomolgus monkey at 1 mg/kg, iv; type: ADME, organism-based, Macaca fascicularis; settings: in vivo; summary of the method: as §4
[29] = Oral bioavailability in Wistar rat at 10 mg/kg; type: ADME, organism-based; settings: in vivo; summary of the method: as §3
Cytochrome P450 1A2 = target: T2, Cytochrome P450 1A2 (Homo sapiens, UniProt P05177); assay: Inhibition of CYP1A2 (unknown origin); type: ADME
T2 sequence (P05177 whole entry): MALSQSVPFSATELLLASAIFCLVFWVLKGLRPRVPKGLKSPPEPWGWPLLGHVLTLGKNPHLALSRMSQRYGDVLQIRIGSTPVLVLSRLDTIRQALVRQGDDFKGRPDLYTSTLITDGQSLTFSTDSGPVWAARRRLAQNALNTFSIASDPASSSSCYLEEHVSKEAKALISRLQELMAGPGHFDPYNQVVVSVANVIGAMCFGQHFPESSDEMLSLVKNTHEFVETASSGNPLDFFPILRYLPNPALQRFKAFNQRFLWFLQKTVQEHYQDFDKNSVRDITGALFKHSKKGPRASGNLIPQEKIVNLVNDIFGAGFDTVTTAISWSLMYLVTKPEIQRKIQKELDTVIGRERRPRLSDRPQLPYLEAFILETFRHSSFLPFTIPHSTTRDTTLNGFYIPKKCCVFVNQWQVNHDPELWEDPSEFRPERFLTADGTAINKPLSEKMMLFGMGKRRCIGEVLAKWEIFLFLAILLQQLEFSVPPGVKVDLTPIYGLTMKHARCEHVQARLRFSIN

[30] = Modulation of gamma-secretase in human H4 cells expressing human APP751 assessed as inhibition of amyloid beta 42 production incubated overnight by sandwich ELISA; type: cell-based; settings: Homo sapiens
Summary of the method: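 Aβ42 EC50 in H4 cells overexpressing WT human APP751; each value is the average of n > 2 assays, each run in duplicate.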

[31] = Permeability from apical to basolateral side in human Caco2 cells; type: ADME, cell-based; settings: Caco-2, read-out: permeability
Summary of the method: (§5)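 Caco-2 monolayer assay; apical-to-basolateral permeability (cm/s) and efflux ratio used to judge P-gp efflux potential.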

Rattus norvegicus [32] = assay: Increase in amyloid beta 37 levels in rat brain at 30 mg/kg, po measured at 6 hrs post dose by ELISA relative to control; type: functional; summary of the method: as §1
Cytochrome P450 2C19 = Cytochrome P450 2C19 (Homo sapiens, UniProt P33261); assay: Inhibition of CYP2C19 (unknown origin); type: ADME
Chain of Cytochrome P450 2C19 (P33261 whole entry): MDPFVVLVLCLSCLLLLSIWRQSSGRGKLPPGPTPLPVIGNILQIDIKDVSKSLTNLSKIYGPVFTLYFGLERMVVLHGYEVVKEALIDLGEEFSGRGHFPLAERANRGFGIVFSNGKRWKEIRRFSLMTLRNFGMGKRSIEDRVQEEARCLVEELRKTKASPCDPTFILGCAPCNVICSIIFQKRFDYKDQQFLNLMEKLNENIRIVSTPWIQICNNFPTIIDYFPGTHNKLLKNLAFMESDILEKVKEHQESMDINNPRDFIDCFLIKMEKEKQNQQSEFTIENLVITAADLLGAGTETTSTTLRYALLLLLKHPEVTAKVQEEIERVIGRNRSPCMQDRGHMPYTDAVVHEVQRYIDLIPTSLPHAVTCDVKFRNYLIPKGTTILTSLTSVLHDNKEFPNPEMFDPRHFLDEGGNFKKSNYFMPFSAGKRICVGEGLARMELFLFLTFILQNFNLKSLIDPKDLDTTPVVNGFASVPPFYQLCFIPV

[33] = Cytotoxicity against human HepG2 cells assessed as reduction in cell viability by measuring ATP; settings: read-out: TC50 (the source's name)
Cynomolgus monkey [34] = assay: AUClast in Cynomolgus monkey at 10 mg/kg, po; type: ADME, organism-based, Macaca fascicularis; set-up: dose 10 mg/kg, route oral, time 0 - last; settings: in vivo; summary of the method: as §3
Cytochrome P450 2D6 = Cytochrome P450 2D6 (Homo sapiens, UniProt P10635); assay: Inhibition of CYP2D6 (unknown origin); type: ADME
Chain of Cytochrome P450 2D6 (P10635 whole entry): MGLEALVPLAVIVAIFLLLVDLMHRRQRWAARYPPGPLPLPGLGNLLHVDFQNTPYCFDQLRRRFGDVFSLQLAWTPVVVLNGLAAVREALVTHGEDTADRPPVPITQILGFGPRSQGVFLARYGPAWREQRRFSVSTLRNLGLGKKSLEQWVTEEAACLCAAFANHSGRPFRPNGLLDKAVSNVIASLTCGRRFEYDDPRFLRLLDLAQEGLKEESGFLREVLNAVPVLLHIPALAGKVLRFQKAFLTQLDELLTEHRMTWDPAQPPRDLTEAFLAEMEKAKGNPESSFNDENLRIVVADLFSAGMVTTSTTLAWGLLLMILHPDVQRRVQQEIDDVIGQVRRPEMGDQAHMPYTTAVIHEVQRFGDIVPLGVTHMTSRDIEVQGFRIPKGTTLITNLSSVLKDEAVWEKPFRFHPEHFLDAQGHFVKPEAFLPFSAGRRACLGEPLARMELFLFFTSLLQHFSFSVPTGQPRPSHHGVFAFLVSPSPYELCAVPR

[35] = Efflux ratio of permeability in human Caco2 cells; type: ADME, cell-based; settings: Caco-2; summary of the method: as §5
Mus musculus [36] = assay: Increase in amyloid beta 37 levels in mouse brain at 30 mg/kg, po measured at 0.5 to 24 hrs post dose by ELISA relative to control
Cytochrome P450 2C8 = target: T3, Cytochrome P450 2C8 (Homo sapiens, UniProt P10632); assay: Inhibition of CYP2C8 (unknown origin); type: ADME
T3 sequence (P10632 whole entry): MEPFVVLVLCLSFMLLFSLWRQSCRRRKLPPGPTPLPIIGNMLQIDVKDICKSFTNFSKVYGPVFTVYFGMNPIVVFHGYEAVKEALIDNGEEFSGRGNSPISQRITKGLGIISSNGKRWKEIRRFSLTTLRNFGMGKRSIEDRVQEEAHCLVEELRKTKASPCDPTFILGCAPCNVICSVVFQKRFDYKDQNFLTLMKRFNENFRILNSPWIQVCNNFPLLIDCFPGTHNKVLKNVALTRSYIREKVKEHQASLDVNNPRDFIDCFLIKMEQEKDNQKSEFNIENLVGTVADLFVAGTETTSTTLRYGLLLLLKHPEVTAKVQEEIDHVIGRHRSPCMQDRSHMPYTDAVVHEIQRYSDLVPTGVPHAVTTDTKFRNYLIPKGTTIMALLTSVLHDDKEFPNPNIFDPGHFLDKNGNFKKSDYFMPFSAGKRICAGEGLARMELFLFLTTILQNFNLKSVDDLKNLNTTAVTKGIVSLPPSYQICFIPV

Structure (SMILES): COc1nc(C2=NOC[C@H](c3cc4ccccc4o3)N2)ccc1-n1cnc(C)c1
- fold change (FC) (Mus musculus [1]): 3.2
- IC50 (Cytochrome P450 2C9): 8 µM
- concentration at 6 h [2]: 29.8 to 30 µM
- CL free [3]: 84 mL/min/kg
- Drug uptake(free) (Brain [4]): 427 nM
- IC50 [5]: 15 µM
- TDI (Cytochrome P450 3A4 [6]): Not Active
- Activity (TK6 [7]): Non-Toxic
- Kp at 6 h [8]: 1.5
- Cmax [9]: 7.3 µM
- IC50 (Cytochrome P450 3A4 [10]): 25 µM
- inhibition in vivo at 30 mg/kg (Rattus norvegicus [11]): 58%
- Cmax [12]: 11 µM
- Activity (TK6 [13]): Non-Toxic
- clearance [14]: 5.8 mL/min/kg
- concentration at 6 h [15]: 13.7 µM
- F (Cynomolgus monkey [16]): 136%
- inhibition in vivo at 30 mg/kg (Rattus norvegicus [17]): 30%
- inhibition in vivo at 30 mg/kg (Mus musculus [18]): 43%
- Drug uptake(free) (Brain [19]): 156 nM
- half-life [20]: 2.2 h
- Vd [21]: 1 L/kg
- Vd [22]: 0.9 L/kg
- fold change (FC) (Rattus norvegicus [23]): 20
- solubility at 1.5 h [24]: 84 µM (≈ 32.7 µg/mL)
- AUC(0-t) [25]: 67.8 µM·h
- Imax (Mus musculus [26]): 45%
- inhibition in vivo at 30 mg/kg (Mus musculus [27]): 34%
- half-life [28]: 1.5 h
- bioavailability [29]: 93%
- IC50 (Cytochrome P450 1A2): 3 µM
- EC50 [30]: 0.035 µM
- Papp A→B [31]: 10 ×10⁻⁶ cm/s
- fold change (FC) (Rattus norvegicus [32]): 2.5
- IC50 (Cytochrome P450 2C19): 17 µM
- CC50 [33]: > 72 µM
- AUClast (Cynomolgus monkey [34]): 8.1 µM·h
- IC50 (Cytochrome P450 2D6): 2 µM
- efflux ratio [35]: 1.1
- fold change (FC) (Mus musculus [36]): 3.1
- IC50 (Cytochrome P450 2C8): > 25 µM
